In the library only some 3.5% were active in any assay of this set; here they are far more common.
Cneo AK release: Cryptococcus neoformans lysis via adenylate kinase release. C. neoformans lysis, adenylate kinase release luminescence, 4 h; normalised: neutral wells 0, clomiphene wells 100. lysis activity, % at 15 µM. 360,000 compounds, 0.2% hits. AID 651654;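 active = mean lysis activity across replicates of at least 80%, whatever share of replicates individually reach that level; inactive = mean lysis activity below 80%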
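Test system: log-phase Cryptococcus neoformans yeast cells; Quantity: yeast cell density of 5 × 10^6 cells/mL; Buffer or medium: YPD; Doses: single compound concentration per well; Timing: 4 h at 37 °C static, read 1 h later; Measured by: AK luminescence; Read-out basis: lysis from increased AK signal; Control set: Clomiphene as positive control.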
MITF act: MITF TRPM1 promoter activation in melanoma cells; activation, % at 12.5 µM; AID 588334; 300,000 compounds, 0.75% hits; SK-MEL-5 TRPM1-promoter luciferase, 24 h; % of positive control, neutral wells = 0;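 active = mean activation of at least 80% with every replicate also reaching 80%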;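 note: 0% = neutral control wells and 100% = parthenolide positive control wells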
HIV Env fusion: blocks HIV Env-driven cell-cell fusion. HeLa-JRFL Env/CEM21 cell fusion, luciferase. inhibition, % at 12.3 µM. 360,000 compounds, 1.1% hits. AID 651610;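 active = mean replicate inhibition score of at least 50 and every replicate individually at or above 50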;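 note: 0% = plate neutral controls and 100% = maraviroc near 300 nM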
esBAF inh: inhibitors of esBAF chromatin remodeling in mouse ES cells; Bmi1-luciferase knock-in reporter, 24 h; 100% = twice the neutral-well signal; reporter increase, % at 12.5 µM; 350,000 compounds, 2% hits; AID 602393; in the data active = activation above about 40%;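 note: 0% = median of the plate's neutral control wells and 100% = double that signal; a rise in the Bmi1 reporter signal indicates esBAF inhibition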
ERAP1 inh: ERAP1 (human) enzyme inhibition; Q9NZ08; recombinant ERAP1, Leu-AMC fluorescence, 60 min; inhibition, % at 10.7 µM; 340,000 compounds, 0.15% hits;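 active = mean replicate inhibition of at least 30%, or all replicates individually reaching that 30% level; inactive = mean below 30% and not every replicate reaching it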;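 note: 0% = neutral control wells and 100% = L-leucinethiol positive control wells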
Wnt bcat act: activates Wnt/beta-catenin signaling in a reporter cell assay; activator, plate reader; activation, % at 9.35 µM; 300,000 compounds, 1.2% hits; AID 743398; in the data active = activation above about 30%, passing the limit was not always enough;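 note: 0% = neutral control wells and 100% = positive control wells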
* marks the source's active call; other numbers are inactive results; ? = inconclusive; · = not tested or not shown; ! = a repeat was not active; [ ] = remark or other dose.

SMILES	Cneo AK release	MITF act	HIV Env fusion	esBAF inh	ERAP1 inh	Wnt bcat act
C/C(=N\Nc1ccc(C(=O)O)cc1)c1ccc(Cl)s1	0	·	-61	67*	-1	?
C[C@@H]1CN([C@H](C)CO)C(=O)c2cccc(NC(=O)Nc3ccc4c(c3)OCO4)c2O[C@H]1CN(C)S(=O)(=O)c1cn(C)cn1	-4	·	·	6	4	·
O=C(NCC1CC1)[C@H]1[C@H](CO)[C@H]2Cn3c(ccc(-c4cccnc4)c3=O)[C@H]2N1Cc1cocn1	-3	·	·	-2	0	·
COc1ccc(NCc2nc3ccccc3n2C)cc1	-3	·	-52	18	1	1
C[C@@H](C(=O)N(C)C[C@@H]1OCc2ccccc2-c2ccccc2C(=O)N([C@@H](C)CO)C[C@@H]1C)c1ccccc1	-4	·	11[16.7 µM]	-1	5	·
C/C=C/c1ccccc1[C@@H]1[C@@H](CO)N(C(C)=O)[C@H]1C#N	·	·	·	·	1	·
C[C@@H]1CN([C@H](C)CO)C(=O)c2cc(NC(=O)Nc3cccc4ccccc34)ccc2O[C@H]1CN(C)C(=O)Nc1ccc2c(c1)OCO2	-1	·	-8[16.7 µM]	4	1	·
C[C@@H]1CN([C@H](C)CO)C(=O)c2cc(NC(=O)Cc3ccccc3)ccc2O[C@@H](C)CCCCO[C@@H]1CN(C)Cc1ccc2c(c1)OCO2	-2	·	-26[16.7 µM]	0	·	·
Cc1ccsc1/C=N/Nc1ncnc2nc[nH]c12	·	58	-19	·	1	15
COc1ccccc1C1=NOC(COC(=O)c2ccc([N+](=O)[O-])cc2)C1 (centres undefined)	2	·	-3	·	1	41*
CC(C)(C)c1ccc(C(=O)Nc2cccc([N+](=O)[O-])c2)cc1	·	88*	-496	·	·	·
O=C(Nc1nnc(Cc2ccccc2F)s1)Nc1ccccc1F	-1	29	-8	44*	-1	5
C/C(=N\Nc1ccccn1)c1ccc2c(c1)OCO2	1	35	-59	61*	-1	10
COc1ccccc1OCC(=O)Nc1ccc2c(c1)OCO2	-5	46	-24	35	-1	10
O=C(Cn1nnc2ccccc21)Nc1ccc([N+](=O)[O-])cc1	·	-6	2	·	·	4
COc1ccc(NC(=O)Nc2cccc3c2O[C@@H](CN(C)C)[C@@H](C)CN([C@H](C)CO)C3=O)cc1	-2	·	·	-1	1	·
CC1Cc2nc(SCC(=O)Nc3ccc4c(c3)OCO4)n(Cc3ccccc3)c(=O)c2S1 (centres undefined)	-2	59	·	64*	·	·
COc1ccc(S(=O)(=O)N[C@@H]2C=C[C@@H](CC(=O)N3CCC(Cc4ccccc4)CC3)O[C@H]2CO)cc1	95*	·	1[16.7 µM]	6	3	·
C[C@H](CO)N1C[C@H](C)[C@@H](CN(C)S(=O)(=O)c2cn(C)cn2)Oc2cc(C3=CCCC3)ccc2S1(=O)=O	-3	·	-2[16.7 µM]	2	2	·
C[C@@H]1CN([C@H](C)CO)C(=O)c2cccc(NC(=O)c3ccncc3)c2O[C@@H]1CN(C)Cc1ccc(C(=O)O)cc1	12	-4	114*	-2	2	-3
O=C1C=C(Nc2ccccc2O)c2ccccc2C1=O	-11	-100	·	6	3	12
COCC#Cc1cnc2c(c1)C(=O)N([C@@H](C)CO)C[C@@H](C)[C@@H](CN(C)C(=O)C1CCCCC1)O2	0	·	-16[16.7 µM]	2	2	·
COc1ccc2c3c(n(C)c2c1)[C@H](CO)NCC31CCN(Cc2ccc(-c3ccccn3)cc2)CC1	·	·	·	·	13	·
Cn1cc(Cl)c(C(=O)N/N=C/c2ccc3c4c(cccc24)CC3)n1	-11	77	·	63*	·	·
COc1ccc(CN(C)C[C@@H]2Oc3ccc(NS(=O)(=O)c4cccs4)cc3CC(=O)N([C@@H](C)CO)C[C@H]2C)cc1	·	·	·	·	1	·
SMILES	Cneo AK release	MITF act	HIV Env fusion	esBAF inh	ERAP1 inh	Wnt bcat act
CCN(CC)S(=O)(=O)c1ccc(NS(=O)(=O)c2cccc(C)c2)cc1	0	1	-5	5	·	39*
Cc1ccc(N=Nc2c(O)n(CN3CCOCC3)c3ccccc23)cc1	-5	·	·	54*	·	·
CCCc1nnc(NC(=S)Nc2ccccc2)s1	·	61	-41	·	2	23
Cc1ccc(NC(=O)CSc2nc(O)c(Cc3ccccc3)c(=O)n2-c2ccccc2)cc1	3	5	-4	25*	-3	-1
COc1cc(/C=N/NC(=O)c2ccccc2O)ccc1OCC(=O)Nc1ccccc1	-1	66	-12	19	1	-1
C[C@H]1CN([C@@H](C)CO)S(=O)(=O)c2ccc(Br)cc2O[C@@H]1CN(C)S(=O)(=O)c1ccccc1F	94*!	·	21[16.7 µM]	-1	1	0
CC(=O)c1sc2nc(-c3cccs3)ccc2c1N	-7	·	-187	65*	·	·
Cc1noc(C)c1S(=O)(=O)N(C)C[C@@H]1Oc2ccc(NC(=O)Nc3ccc(C(F)(F)F)cc3)cc2CC(=O)N([C@H](C)CO)C[C@@H]1C	47	·	60*[16.7 µM]	1	·	·
COc1ccc(-n2nc(C(=O)NCC(=O)N3CCCC3)c3ccccc3c2=O)cc1Cl	-4	·	-36	59*	10	1
COc1ccccc1S(=O)(=O)N1CC[C@@H]2[C@@H](CO)Nc3ccc(-c4ccc(F)cc4)cc3[C@@H]21	-14	·	·	-13	-1	·
CCc1nnc(NC(=O)/C=C/c2cccs2)s1	6	?	-31	58*	-6	9
COc1cc2c(cc1OC)C(c1c(Cl)cccc1Cl)=NCC2	·	·	60*	·	-1	0
Cc1ccc(NC(=O)c2cnccn2)c(Br)c1	2	71	-45	52*	-1	13
COC(=O)N(C)C[C@@H]1OCc2cn(nn2)CCCC(=O)N([C@H](C)CO)C[C@H]1C	-1	·	-3	-4	3	-2
O=C(Nc1ccc(NC(=O)c2ccc(Cl)cc2Cl)cc1)c1cccs1	1	12	1	4	4	0
Cc1ccnc(NC(=O)CCNC(=O)c2ccccc2Cl)c1	2	20	2	46*	-7	3
